Experimental data: ChEMBL document CHEMBL4477175, “Sclerotiamide: The First Non-Peptide-Based Natural Product Activator of Bacterial Caseinolytic Protease P” (J Nat Prod, 2016)
Active and inactive are the calls of the source. The calls are words filed in the database; no cut-off is given here. Bridge positions count the residues as written; N and C are the ends. Square brackets hold non-standard residues; d marks the D form. Peptide text beside a SMILES is read from it. * marks the point of attachment. X1 = O=C(/C=C/C=C/C=C/C=C/C=C/C(=O)*)NC1=C(O)CCC1=O; Pro(4R-Me) = C[C@H]1CN[C@H](C(=O)O)C1; NMeA = CN[C@@H](C)C(=O)O

Columns and labels:
[1] = target: T1, ATP-dependent Clp protease proteolytic subunit (Escherichia coli (strain K12), UniProt P0A6G7); assay: Activation of Escherichia coli BLR (DE3) ClpP using FITC-beta casein as substrate assessed as degradation of substrate peptide preincubated for 15 mins followed by substrate addition measured every 30 mins for 6 hrs by fluorescence assay
[2] = target: ATP-dependent Clp protease proteolytic subunit (Bacillus subtilis (strain 168)) (UniProt P80244); assay: Activation of Bacillus subtilis ClpP expressed in Escherichia coli BL21 (DE3) using beta casein as substrate at 25 uM preincubated for 15 mins followed by substrate addition measured every 30 mins by SDS-PAGE
In short: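 Recombinant His-tagged BsClpP (Ni-NTA then gel filtration), 420 nM tetradecamer in 25 mM Tris-HCl pH 7.5, 100 mM KCl, preincubated with compound for 15 min at 37 °C. Bovine β-casein added to 7.5 µM final. Reactions quenched in Laemmli buffer at 80 °C after 5 min, 30 min, 1 h and/or 2 h. Loss of the β-casein band was followed on a 10% Bis-Tris SDS gel.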

[3] = target: T1, ATP-dependent Clp protease proteolytic subunit; assay: Activation of Escherichia coli BLR (DE3) ClpP using Abz-DFAPKMALVPYNO2 as substrate assessed as degradation of substrate peptide preincubated for 15 mins followed by substrate addition measured every 30 mins for 2 hrs by fluorescence assay
In short: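 His-tagged EcClpP, 25 nM tetradecamer, in 25 mM HEPES pH 7.5, 100 mM KCl, 5 mM MgCl2, 10% glycerol, 1 mM DTT. Preincubated with a concentration range of compound for 15 min at 30 °C, then 15 µM final decapeptide added. Read at 30 °C, ex 320/em 420 nm. DMSO-subtracted ΔRFU was fitted for apparent activation constant (Kapp).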

[4] = test system: Bacillus; assay: Activation of Bacillus subtilis ClpP expressed in Escherichia coli BL21 (DE3) using FITC-beta casein as substrate assessed as degradation of substrate peptide at 25 uM preincubated for 15 mins followed by substrate addition measured every 30 mins for 6 hrs by fluorescence assay
[5] = target: ATP-dependent Clp protease proteolytic subunit (Escherichia coli (strain K12)) (UniProt P0A6G7); assay: Activation of Escherichia coli BLR (DE3) ClpP using bovine milk FITC-beta casein as substrate assessed as change in relative fluorescent units at 50 uM preincubated for 15 mins followed by substrate addition measured every 30 mins for 6 hrs by fluorescence assay
In short: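 Single-concentration screen: 300 nM tetradecameric recombinant E. coli ClpP in 25 mM Tris-HCl pH 7.5, 100 mM KCl, preincubated with compound (50 µM) 15 min at 37 °C. FITC-β-casein added (final 1.92 µM). Kept at 37 °C; fluorescence (ex 485/em 538 nm) read every 30 min for 6 h. ΔRFU = well minus 1% DMSO well; hits had end-point above 22 500 RFU.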

[6] = target: ATP-dependent Clp protease proteolytic subunit (Escherichia coli (strain K12)) (UniProt P0A6G7); assay: Ratio of EC50 for Escherichia coli BLR (DE3) ClpP using FITC-beta casein as substrate to ratio of EC50 for Escherichia coli ClpP using Abz-DFAPKMALVPYNO2 as substrate
[7] = test system: Escherichia coli; assay: Antibacterial activity against Escherichia coli M5418 harboring deltaacrB/deltaacrD/deltaacrEF::spc deltaemrBdeltaemrYdeltaentS::cam deltamacB deltamdtC deltamdtF mutant assessed as bacterial growth inhibition at 100 uM after 18 hrs by 2-fold dilution method; assay type: functional, organism-based
In short: (§1)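 Broth dilution MIC: cells subcultured 1:100 in LB and grown to OD600 ~1.0. Inoculated at 10^5 cells/mL in LB with 2-fold increasing compound concentrations, up to 100 µM. Incubated 18 h at 37 °C; growth scored visually.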

[8] = target: T2, Beta-casein (Bos taurus) (UniProt P02666); assay: Intrinsic proteolytic activity against fluorescein isothiocyanate-conjugated bovine milk beta casein at 50 uM preincubated for 15 mins followed by substrate addition measured every 30 mins for 6 hrs by fluorescence assay
T2 sequence (whole entry): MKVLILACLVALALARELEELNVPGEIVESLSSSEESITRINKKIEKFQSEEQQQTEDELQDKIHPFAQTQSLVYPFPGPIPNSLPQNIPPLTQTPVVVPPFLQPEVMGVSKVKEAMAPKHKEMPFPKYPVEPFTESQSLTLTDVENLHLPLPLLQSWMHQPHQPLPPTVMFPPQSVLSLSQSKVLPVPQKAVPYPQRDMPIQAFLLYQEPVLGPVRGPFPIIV
In short: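 Enzyme-free control: compound (50 µM) incubated with FITC-β-casein (1.92 µM) in 25 mM Tris-HCl pH 7.5, 100 mM KCl. Substrate cleavage read as fluorescence at 538 nm emission after 485 nm excitation.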

[9] = test system: Pseudomonas aeruginosa; assay: Antibacterial activity against Pseudomonas aeruginosa PAO1116 harboring deltamexAB-oprM/deltamexCD-oprj/deltamexEF-oprN/deltaJK/deltamexXY/deltatriABC mutant assessed as bacterial growth inhibition at 100 uM after 18 hrs by 2-fold dilution method; assay type: functional, organism-based
In short: as §1

[10] = target: ATP-dependent Clp protease proteolytic subunit (Escherichia coli (strain K12)) (UniProt P0A6G7); assay: Activation of Escherichia coli BLR (DE3) ClpP using beta casein as substrate at 50 uM preincubated for 15 mins followed by substrate addition measured every 30 mins by SDS-PAGE; conditions: TDE = time-dependent effect
In short: (§2)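 His-tagged ClpP (E. coli or B. subtilis) expressed with IPTG overnight at 25 °C and purified by Ni-NTA and gel filtration. 420 nM tetradecamer in 25 mM Tris-HCl pH 7.5, 100 mM KCl, preincubated with compound 15 min at 37 °C. Bovine β-casein added (final 7.5 µM). Quenched in Laemmli buffer at 5 min, 30 min, 1 h and/or 2 h. β-Casein band loss read on 10% Bis-Tris SDS-PAGE.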

[11] = target: ATP-dependent Clp protease proteolytic subunit (Bacillus subtilis (strain 168)) (UniProt P80244); assay: Activation of Bacillus subtilis ClpP expressed in Escherichia coli BL21 (DE3) using beta casein as substrate at 50 uM preincubated for 15 mins followed by substrate addition measured every 30 mins by SDS-PAGE
In short: as §2

[12] = test system: Bacillus; assay: Activation of Bacillus subtilis ClpP expressed in Escherichia coli BL21 (DE3) using FITC-beta casein as substrate assessed as degradation of substrate peptide at 50 uM preincubated for 15 mins followed by substrate addition measured every 30 mins for 2 hrs by fluorescence assay

ATP-dependent Clp protease proteolytic subunit (Escherichia coli (strain K12)), sequence (P0A6G7 whole entry): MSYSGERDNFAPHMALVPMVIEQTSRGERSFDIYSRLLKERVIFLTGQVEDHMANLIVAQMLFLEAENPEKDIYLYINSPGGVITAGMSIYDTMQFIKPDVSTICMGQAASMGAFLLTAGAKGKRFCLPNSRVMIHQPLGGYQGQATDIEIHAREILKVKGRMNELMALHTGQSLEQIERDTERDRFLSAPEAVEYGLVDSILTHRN
T1 sequence (P0A6G7 whole entry): as above
ATP-dependent Clp protease proteolytic subunit (Bacillus subtilis (strain 168)), sequence (P80244 whole entry, looked up): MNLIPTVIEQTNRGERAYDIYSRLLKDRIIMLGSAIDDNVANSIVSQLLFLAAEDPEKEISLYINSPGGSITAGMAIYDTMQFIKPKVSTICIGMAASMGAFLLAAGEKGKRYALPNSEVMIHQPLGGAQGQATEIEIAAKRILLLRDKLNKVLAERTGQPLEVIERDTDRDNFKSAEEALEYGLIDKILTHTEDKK

| EC50 [1] [µM] | EC50 [3] [µM] | Structure (SMILES) | Activity [5] | also measured |
| --- | --- | --- | --- | --- |
| 22.2 | 25.4 | CCOC(=O)[C@@H]1C(=O)C[C@@](O)(c2ccc(Br)cc2)C[C@H]1C=C(Cl)Cl |  | Activity [2]: inactive; Activity [4]: inactive |
|  |  | C=CC(C)(C)[C@@]12Nc3c(ccc4c3C=CC(C)(C)O4)[C@]1(O)C[C@H]1C(=O)N3CCC[C@]3(O)C(=O)N12 | inactive |  |
|  |  | CC1(C)C=Cc2c(ccc3c2NC(=O)[C@@]32C[C@@]34NC(=O)[C@]5(CCCN5C3=O)C[C@H]4C2(C)C)O1 | inactive |  |
|  |  | CC1(C)C=Cc2c(ccc3c2[N+]([O-])=C2C3=C[C@@]34NC(=O)[C@]5(CCCN5C3=O)CC4C2(C)C)O1 (some centres not stated) | inactive |  |
|  |  | CC1(C)C=Cc2c(ccc3c4c([nH]c23)C(C)(C)C2C[C@]35CCCN3C(=O)[C@@]2(C4)NC5=O)O1 (some centres not stated) | inactive |  |
|  |  | CC1(C)C=Cc2c(ccc3c4c(n(O)c23)C(C)(C)C2C[C@]35CCCN3C(=O)[C@]2(NC5=O)C4=O)O1 (some centres not stated) | inactive |  |
| 1.2 | 0.1 | C[C@@H]1C[C@H]2C(=O)OC[C@H](NC(=O)[C@H](Cc3ccccc3)NC(=O)/C=C/C=C/C=C/C=C/C=C/C(=O)NC3=C(O)CCC3=O)C(=O)N3CCC[C@H]3C(=O)N(C)[C@@H](C)C(=O)N[C@@H](C)C(=O)N2C1 (X1-FSP[NMeA]A[Pro(4R-Me)]; ester 2-C) |  | Ratio EC50 [6]: 10 |

| Structure (SMILES) | EC50 [1] [µM] | EC50 [3] [µM] | Activity [5] | also measured |
| --- | --- | --- | --- | --- |
| CC1(C)C=Cc2c(ccc3c2NC(=O)[C@@]32[C@H](O)[C@@]34NC(=O)[C@]5(CCCN5C3=O)C[C@H]4C2(C)C)O1 [SCLEROTIAMIDE] | 87.5 | 39.6 | 29900 RFU | Ratio EC50 [6]: 2.2; Activity [7]: inactive; Activity [8]: inactive; Activity [9]: inactive; Activity [10]: Tde; Activity [11]: inactive; Activity [12]: inactive |
